Residue numbers refer to the chain shown, from its start. Calls of active or inactive are those of the source. The rule behind the calls is not given here.
Legend:
[1] = tested on: T1, Androgen receptor (Homo sapiens), P10275 [F877L]; assay: Inhibition of EGFP-tagged AR F876L mutant (unknown origin) transfected in human WPMY1 cells assessed as reduction in R1881-induced nuclear translocation of AR F876L at 20 uM incubated for 24 hrs by Hoechst 33342 staining based fluorescence microscopy; assay type: cell-based
T1 sequence (whole entry): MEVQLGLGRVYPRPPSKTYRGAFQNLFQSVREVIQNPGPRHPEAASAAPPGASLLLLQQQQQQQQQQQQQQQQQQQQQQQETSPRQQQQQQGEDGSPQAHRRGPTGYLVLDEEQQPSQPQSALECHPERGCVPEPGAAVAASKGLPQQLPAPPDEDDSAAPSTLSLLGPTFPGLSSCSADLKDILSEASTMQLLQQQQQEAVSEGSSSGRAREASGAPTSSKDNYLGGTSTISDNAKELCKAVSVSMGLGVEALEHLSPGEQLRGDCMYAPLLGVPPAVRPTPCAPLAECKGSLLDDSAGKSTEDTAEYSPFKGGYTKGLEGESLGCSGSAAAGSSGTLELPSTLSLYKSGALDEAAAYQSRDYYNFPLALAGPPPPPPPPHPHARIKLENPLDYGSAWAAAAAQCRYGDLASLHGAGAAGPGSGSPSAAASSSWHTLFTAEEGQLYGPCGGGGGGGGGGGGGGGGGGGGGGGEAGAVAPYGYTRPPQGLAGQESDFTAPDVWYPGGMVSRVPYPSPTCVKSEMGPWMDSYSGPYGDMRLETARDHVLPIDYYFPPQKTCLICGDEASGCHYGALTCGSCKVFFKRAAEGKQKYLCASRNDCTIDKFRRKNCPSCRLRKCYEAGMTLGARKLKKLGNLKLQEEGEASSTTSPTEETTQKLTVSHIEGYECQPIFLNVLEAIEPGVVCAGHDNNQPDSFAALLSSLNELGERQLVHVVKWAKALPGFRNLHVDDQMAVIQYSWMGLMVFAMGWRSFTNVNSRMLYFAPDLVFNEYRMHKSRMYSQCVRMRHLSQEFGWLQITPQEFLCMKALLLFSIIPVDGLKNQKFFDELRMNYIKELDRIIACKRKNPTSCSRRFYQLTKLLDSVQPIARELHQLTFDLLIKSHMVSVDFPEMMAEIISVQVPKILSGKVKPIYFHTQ
In short: (§1)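 WPMY-1 cells transfected with EGFP-tagged wt-AR or AR-F876L. Treated with vehicle or 20 µM compound, with or without 0.5 nM R1881, for 24 h. Nuclei labelled with Hoechst 33342 and AR localisation imaged by fluorescence.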

VCaP [2] = assay: Inhibition of AR splice variant 7 mutant expression in human VCaP cells at 10 to 40 uM incubated for 24 hrs by Western blot analysis analysis; assay type: functional, cell-based
In short: (§2)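 LNCaP, VCaP and 22Rv1 cells grown in medium with 10% (v/v) FBS. Treated with compounds or DMSO for 24 h. AR-full and AR splice-variant protein then assessed by western blot.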

[3] = biological target: T2, Androgen receptor (Homo sapiens) (UniProt P10275); assay: Inhibition of EGFP-tagged AR (unknown origin) transfected in human WPMY1 cells assessed as reduction in R1881-induced nuclear translocation of AR at 20 uM incubated for 24 hrs by Hoechst 33342 staining based fluorescence microscopy; assay type: cell-based; in short: as §1
T2 sequence (whole entry): T1 sequence (whole entry) with L877F

CWR22R [4] = assay: Inhibition of AR mRNA level in human 22Rv1 cells at 10 to 40 uM incubated for 24 hrs by qRT-PCR analysis; assay type: functional, cell-based
In short: (§3)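 LNCaP, VCaP and 22Rv1 cells treated with DMSO or compounds for 24 h. AR-full and AR-V7 mRNA measured by qRT-PCR and normalised to GAPDH. Mean ± SD, n = 3, compared with DMSO by two-tailed t test.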

LNCaP [5] = assay: Induction of androgen receptor splice variant 7 mutant degradation in human LNCAP cells at 30 uM incubated upto 26 hrs in presence of bortezomib by Western blot analysis; assay type: functional, cell-based
[6] = Toxicity in BALB/c mouse xenografted with castration-resistant human VCaP cells assessed as weight loss at 30 to 60 mg/kg, po administered for 40 days; assay type: organism-based; settings: in vivo, 960 h
In short: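 Castration-resistant VCaP xenografts in male BALB/c nude mice. Animals treated once daily for 40 days, with a vehicle group included.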

CWR22R [7] = assay: Inhibition of AR splice variant 7 mutant expression in human 22Rv1 cells at 10 to 40 uM incubated for 24 hrs by Western blot analysis analysis; assay type: functional, cell-based; in short: as §2
VCaP [8] = assay: Antiproliferative activity against human VCaP expressing AR assessed as reduction in cell viability incubated for 6 days by CCK-8 assay; assay type: functional, cell-based; settings: 144 h
In short: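 Cell proliferation assay run on LNCaP/AR, VCaP, 22Rv1, PC-3 and L-02 cells, with PC-3 and L-02 serving as AR-independent toxicity controls. IC50 fitted in GraphPad Prism 5 as the mean of at least two experiments, each in duplicate. Deviations under 35%.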

LNCaP [9] = assay: Inhibition of AR splice variant 7 mutant gene expression in human LNCAP cells at 5 to 20 uM incubated for 24 hrs by qRT-PCR analysis; assay type: functional, cell-based; in short: as §3
LNCaP [10] = assay: Inhibition of AR mRNA level in human LNCAP cells at 5 to 20 uM incubated for 24 hrs by qRT-PCR analysis; assay type: functional, cell-based; in short: as §3

inhibition [1]	inhibition [3]	IC50 (VCaP [8]) [nM]	Compound	inhibition (VCaP [2])	inhibition (CWR22R [4])	Activity (LNCaP [5])	Activity [6]	inhibition (CWR22R [7])	inhibition (LNCaP [9])	inhibition (LNCaP [10])
Active	Active	640	C[C@@H](Cn1ccc(-c2ccc(C#N)c(Cl)c2)n1)Nc1ncnc2nc[nH]c12	Active	Active	inactive	Non-Toxic	Active		
Active	Active	730	C[C@@H](Cn1ccc(-c2ccc(C#N)c(Cl)c2)n1)Nc1cccc2ncccc12						Active	Active
